{"source": "ChEMBL document CHEMBL3763095", "about": "“Naphtho[1',2':4,5]imidazo[1,2-a]pyridine-5,6-diones: Synthesis, enzymatic reduction and cytotoxic activity” (Bioorg Med Chem Lett, 2016)", "key": {"MCF7 [1]": {"test_system": "MCF7", "test": "Cytotoxicity against human MCF7 cells expressing NQO1 assessed as cell viability after 24 hrs by MTT assay", "format": "functional", "settings": "MCF7, 24 h, read-out: LC50 (the source's name)", "outline": "(§1)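 Cells exposed to the quinones for 24 h, then survival read by MTT assay. Viability expressed as percent of solvent-treated control cells. LC50 (concentration causing 50% lethal effect) obtained from logistic dose-response curves.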"}, "MCF7 [2]": {"test_system": "MCF7", "test": "Ratio of LC50 for human MCF7 cells expressing NQO1 in presence of NQO1 inhibitor dicoumarol to LC50 for human A549 cells expressing NQO1 in absence of NQO1 inhibitor dicoumarol", "format": "functional"}, "[3]": {"test": "Cytotoxicity against NQO1-deficient human HL60 cells assessed as cell viability after 24 hrs by MTT assay", "format": "cell-based, HL-60", "settings": "read-out: LC50", "outline": "as §1"}, "A549 [4]": {"test_system": "A549", "test": "Cytotoxicity against human A549 cells expressing NQO1 assessed as cell viability after 24 hrs by MTT assay", "format": "functional", "settings": "A549, 24 h, read-out: LC50 (the source's name)", "outline": "as §1"}, "A549 [5]": {"test_system": "A549", "test": "Ratio of LC50 for human A549 cells expressing NQO1 in presence of NQO1 inhibitor dicoumarol to LC50 for human A549 cells expressing NQO1 in absence of NQO1 inhibitor dicoumarol", "format": "functional"}, "Staphylococcus aureus": {"test_system": "Staphylococcus aureus", "test": "Antibacterial activity against Staphylococcus aureus ATCC 25923 after 16 hrs by two-fold microdillution method", "format": "functional", "settings": "ATCC 25923, 16 h"}}, "data": [{"smiles": "O=C1C(=O)c2c(nc3ccccn23)-c2ccc([N+](=O)[O-])cc21", "values": [{"measurement": "CC50", "setting": "MCF7 [1]", "result": 280, "unit": "nM"}, {"measurement": "RatioLC50", "setting": "MCF7 [2]", "result": 3.6}, {"measurement": "CC50 at 24 h", "setting": "[3]", "result": "> 15000", "unit": "nM"}, {"measurement": "CC50", "setting": "A549 [4]", "result": 120, "unit": "nM"}, {"measurement": "RatioLC50", "setting": "A549 [5]", "result": 3.3}]}, {"smiles": "O=C1C(=O)c2c(nc3ccc(Br)cn23)-c2ccccc21", "values": [{"measurement": "CC50", "setting": "MCF7 [1]", "result": 1390, "unit": "nM"}, {"measurement": "MIC", "setting": "Staphylococcus aureus", "result": 6.1, "unit": "µM"}, {"measurement": "CC50 at 24 h", "setting": "[3]", "result": "> 15000", "unit": "nM"}, {"measurement": "CC50", "setting": "A549 [4]", "result": 3930, "unit": "nM"}]}, {"smiles": "O=C1C(=O)c2c(nc3ccc(C(F)(F)F)cn23)-c2ccccc21", "values": [{"measurement": "CC50", "setting": "MCF7 [1]", "result": 3780, "unit": "nM"}, {"measurement": "MIC", "setting": "Staphylococcus aureus", "result": 6.3, "unit": "µM"}, {"measurement": "CC50 at 24 h", "setting": "[3]", "result": "> 15000", "unit": "nM"}, {"measurement": "CC50", "setting": "A549 [4]", "result": 900, "unit": "nM"}]}, {"smiles": "O=C1C(=O)c2c(nc3ccc(F)cn23)-c2ccccc21", "values": [{"measurement": "CC50", "setting": "MCF7 [1]", "result": 1320, "unit": "nM"}, {"measurement": "MIC", "setting": "Staphylococcus aureus", "result": 15, "unit": "µM"}, {"measurement": "CC50 at 24 h", "setting": "[3]", "result": 13000, "unit": "nM"}, {"measurement": "CC50", "setting": "A549 [4]", "result": 2030, "unit": "nM"}]}, {"smiles": "O=C1C(=O)c2c(nc3ncccn23)-c2ccccc21", "values": [{"measurement": "CC50", "setting": "MCF7 [1]", "result": 800, "unit": "nM"}, {"measurement": "MIC", "setting": "Staphylococcus aureus", "result": 8, "unit": "µM"}, {"measurement": "CC50 at 24 h", "setting": "[3]", "result": "> 15000", "unit": "nM"}, {"measurement": "CC50", "setting": "A549 [4]", "result": 1600, "unit": "nM"}]}, {"smiles": "O=C1C(=O)c2c(nc3ccc([N+](=O)[O-])cn23)-c2ccccc21", "values": [{"measurement": "CC50", "setting": "MCF7 [1]", "result": 1700, "unit": "nM"}, {"measurement": "CC50 at 24 h", "setting": "[3]", "result": "> 15000", "unit": "nM"}, {"measurement": "CC50", "setting": "A549 [4]", "result": 2300, "unit": "nM"}]}, {"smiles": "O=C1C(=O)c2c(nc3ccccn23)-c2ccccc21", "values": [{"measurement": "CC50", "setting": "MCF7 [1]", "result": 510, "unit": "nM"}, {"measurement": "RatioLC50", "setting": "MCF7 [2]", "result": 2.3}, {"measurement": "MIC", "setting": "Staphylococcus aureus", "result": 16.1, "unit": "µM"}, {"measurement": "CC50 at 24 h", "setting": "[3]", "result": "> 15000", "unit": "nM"}, {"measurement": "CC50", "setting": "A549 [4]", "result": 670, "unit": "nM"}, {"measurement": "RatioLC50", "setting": "A549 [5]", "result": 3.1}]}, {"smiles": "Cc1ccn2c3c(nc2c1)-c1ccccc1C(=O)C3=O", "values": [{"measurement": "CC50", "setting": "MCF7 [1]", "result": 1250, "unit": "nM"}, {"measurement": "MIC", "setting": "Staphylococcus aureus", "result": 15.2, "unit": "µM"}, {"measurement": "CC50 at 24 h", "setting": "[3]", "result": "> 15000", "unit": "nM"}, {"measurement": "CC50", "setting": "A549 [4]", "result": 1500, "unit": "nM"}]}, {"smiles": "Cc1cccn2c3c(nc12)-c1ccccc1C(=O)C3=O", "values": [{"measurement": "CC50", "setting": "MCF7 [1]", "result": 1700, "unit": "nM"}, {"measurement": "MIC", "setting": "Staphylococcus aureus", "result": 15.2, "unit": "µM"}, {"measurement": "CC50 at 24 h", "setting": "[3]", "result": "> 15000", "unit": "nM"}, {"measurement": "CC50", "setting": "A549 [4]", "result": 3400, "unit": "nM"}]}, {"smiles": "Cc1ccc2nc3c(n2c1)C(=O)C(=O)c1ccccc1-3", "values": [{"measurement": "CC50", "setting": "MCF7 [1]", "result": 3940, "unit": "nM"}, {"measurement": "MIC", "setting": "Staphylococcus aureus", "result": 15.2, "unit": "µM"}, {"measurement": "CC50 at 24 h", "setting": "[3]", "result": "> 15000", "unit": "nM"}, {"measurement": "CC50", "setting": "A549 [4]", "result": 8340, "unit": "nM"}]}, {"smiles": "O=C1C(=O)c2c(nc3ccc4ccccc4n23)-c2ccccc21", "values": [{"measurement": "CC50", "setting": "MCF7 [1]", "result": "> 15000", "unit": "nM"}, {"measurement": "CC50 at 24 h", "setting": "[3]", "result": "> 15000", "unit": "nM"}, {"measurement": "CC50", "setting": "A549 [4]", "result": "> 15000", "unit": "nM"}]}, {"smiles": "O=C1C(=O)c2c(nc3ccc(Cl)cn23)-c2ccccc21", "values": [{"measurement": "CC50", "setting": "MCF7 [1]", "result": 3410, "unit": "nM"}, {"measurement": "MIC", "setting": "Staphylococcus aureus", "result": 7, "unit": "µM"}, {"measurement": "CC50 at 24 h", "setting": "[3]", "result": 10000, "unit": "nM"}, {"measurement": "CC50", "setting": "A549 [4]", "result": 2060, "unit": "nM"}]}, {"smiles": "COc1ccc2nc3c(n2c1)C(=O)C(=O)c1ccccc1-3", "values": [{"measurement": "CC50", "setting": "MCF7 [1]", "result": 2100, "unit": "nM"}, {"measurement": "MIC", "setting": "Staphylococcus aureus", "result": 14.3, "unit": "µM"}, {"measurement": "CC50 at 24 h", "setting": "[3]", "result": "> 15000", "unit": "nM"}, {"measurement": "CC50", "setting": "A549 [4]", "result": 3350, "unit": "nM"}]}, {"smiles": "CC1(C)S[C@@H]2[C@H](NC(=O)[C@H](N)c3ccc(O)cc3)C(=O)N2[C@H]1C(=O)O", "note": "[AMOXICILLIN]", "values": [{"measurement": "MIC", "setting": "Staphylococcus aureus", "result": 0.3, "unit": "µM"}]}, {"smiles": "COc1cccc2c1C(=O)c1c(O)c3c(c(O)c1C2=O)C[C@@](O)(C(=O)CO)C[C@@H]3O[C@H]1C[C@H](N)[C@H](O)[C@H](C)O1", "note": "[DOXORUBICIN]", "values": [{"measurement": "CC50", "setting": "MCF7 [1]", "result": 1560, "unit": "nM"}, {"measurement": "CC50 at 24 h", "setting": "[3]", "result": 370, "unit": "nM"}, {"measurement": "CC50", "setting": "A549 [4]", "result": 1170, "unit": "nM"}]}, {"smiles": "CN[C@@H]1[C@H](O[C@H]2[C@H](O[C@H]3[C@H](O)[C@@H](O)[C@H](N=C(N)N)[C@@H](O)[C@@H]3N=C(N)N)O[C@@H](C)[C@]2(O)C=O)O[C@@H](CO)[C@H](O)[C@H]1O", "note": "[STREPTOMYCIN]", "values": [{"measurement": "MIC", "setting": "Staphylococcus aureus", "result": 5.4, "unit": "µM"}]}]}
